Key:
[1] = molecular target: T1, L-lactate dehydrogenase B chain (Sus scrofa, UniProt P00336); assay: Inhibition of porcine heart LDH using pyruvate as substrate and NADH as cofactor measured after 2 hrs by stopped-flow spectrometric method
Summary of the method: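 Stopped-flow assay of pig heart LDH (5 nN) with 100 μM NADH and 300 μM pyruvate in 100 mM sodium phosphate pH 7.2 at 37 °C, after 2 h inhibitor preincubation at 4 °C. A340 initial rates averaged over five shots and normalised to uninhibited activity. EC50 from a four-parameter fit with min, max, EC50 and Hill coefficient refined.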

[2] = molecular target: T1, L-lactate dehydrogenase B chain; assay: Non-competitive inhibition of porcine heart LDH using varying levels of pyruvate as substrate and NADH as cofactor measured after 2 hrs by double reciprocal lineweaver-burk plot analysis

T1 sequence (P00336 whole entry): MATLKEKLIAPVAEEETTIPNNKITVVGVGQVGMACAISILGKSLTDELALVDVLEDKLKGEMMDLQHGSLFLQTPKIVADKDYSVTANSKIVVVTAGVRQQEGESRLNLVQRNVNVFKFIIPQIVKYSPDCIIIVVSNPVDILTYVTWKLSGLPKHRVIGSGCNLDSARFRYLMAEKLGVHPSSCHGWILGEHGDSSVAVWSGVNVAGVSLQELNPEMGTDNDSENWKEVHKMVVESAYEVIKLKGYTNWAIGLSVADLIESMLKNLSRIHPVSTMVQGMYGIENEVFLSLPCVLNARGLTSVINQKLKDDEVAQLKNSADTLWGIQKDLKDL

| EC50 [1] [µM] | Ki [2] [µM] | Compound |
| --- | --- | --- |
| 78 | 498 | CC(=O)Nc1cccc(O)c1 [METACETAMOL] |
| 712 | 355 | NC(=O)c1cc(O)cc(O)c1 |

From ChEMBL document CHEMBL4257555, “Small molecule cores demonstrate non-competitive inhibition of lactate dehydrogenase” (Medchemcomm, 2018)
